Assays:
[1] = target: Tyrosine-protein kinase Lck (Homo sapiens, UniProt P06239); test: Inhibition of p56lck autophosphorylation; format: functional
[2] = (§1) Inhibition of c-erb B-2/HER2/neu receptor; format: functional
Method in brief: (§2)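 HER2/neu immunoprecipitated from SK-BR-3 breast cancer cells (1-2 × 10^6 cells per assay) on plates coated with goat anti-mouse Ig and anti-HER2 mAb (20 μg/mL), blocked with gelatin/glycine. Lysates bound overnight on ice, then washed. Kinase reaction in 25 mM HEPES pH 7.2, 3 mM MnCl2, 20 mM MgCl2, 0.1% NP-40 and 1 µCi [γ-32P]ATP, 20 min at 25 °C. Products run on 7.5% reducing SDS-PAGE; inhibition calculated from densitometric band densities.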

[3] = Inhibition of epidermal growth factor receptor (EGFR) autophosphorylation; format: functional
[4] = as §1; method in brief: as §2
[5] = Inhibition of epidermal growth factor receptor (EGFR)

Tyrosine-protein kinase Lck, sequence (P06239 whole entry): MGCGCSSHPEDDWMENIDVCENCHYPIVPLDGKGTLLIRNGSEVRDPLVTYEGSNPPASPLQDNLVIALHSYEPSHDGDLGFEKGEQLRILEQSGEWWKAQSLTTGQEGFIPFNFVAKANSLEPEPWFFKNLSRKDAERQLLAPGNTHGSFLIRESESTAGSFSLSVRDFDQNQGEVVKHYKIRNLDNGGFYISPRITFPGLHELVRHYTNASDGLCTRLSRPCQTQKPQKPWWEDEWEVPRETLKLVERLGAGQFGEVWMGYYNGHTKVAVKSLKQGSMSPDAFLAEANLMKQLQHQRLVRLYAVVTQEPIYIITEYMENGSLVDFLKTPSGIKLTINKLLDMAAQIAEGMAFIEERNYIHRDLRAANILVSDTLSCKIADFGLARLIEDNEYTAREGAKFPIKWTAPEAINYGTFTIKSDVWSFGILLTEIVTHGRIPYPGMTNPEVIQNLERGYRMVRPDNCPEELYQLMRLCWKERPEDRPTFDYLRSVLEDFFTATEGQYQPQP

Structure (SMILES)	IC50 [1]	IC50 [2]	IC50 [3]	IC50 [4]	IC50 [5]
O=C(O)c1cc(N(Cc2ccccc2O)Cc2cc(O)ccc2O)ccc1O [LAVENDUSTIN A]	8 µM	9 µM	7 µM	–	–
O=C(O)c1cc(/C=C/c2cc(O)ccc2O)ccc1O	0.06 µM	0.6 µM	2 µM	–	–
O=C(O)c1cc(CCc2ccc(O)c(O)c2)ccc1O	1 µM	–	–	0.6 µM	12 µM
O=C(O)c1cc(/N=C/c2cc(O)ccc2O)ccc1O	85 µM	70 µM	9 µM	–	–
O=C(O)c1cc(/C=C/c2ccc(O)c(O)c2)ccc1O	–	0.2 µM	5 µM	–	–

The next lines start with results.

IC50 [1]	IC50 [2]	IC50 [3]	Structure (SMILES)	IC50 [4]	IC50 [5]
1 µM	4 µM	20 µM	O=C(O)c1cc(CCc2cc(O)ccc2O)ccc1O	–	–
10 µM	0.9 µM	4 µM	O=C(O)c1cc(NCc2cc(O)ccc2O)ccc1O [LAVENDUSTIN C]	–	–

— ChEMBL document CHEMBL1126843, “Non-amine based analogues of lavendustin A as protein-tyrosine kinase inhibitors” (J Med Chem, 1993)
